Test results taken from PMC9968262 (American Journal of Clinical Dermatology, 2022).
Values joined by “and” are separate entries in the source; they are usually repeats but may differ in a detail not shown here. Equal entries are not always repeated. Where two headings read alike, the source gives them in different places.

Tests used:
[1] = test system: phosphodiesterase 4 (PDE4); conditions: active metabolite; cited from earlier work
[2] = DERMIS-2; format: in vivo, human; conditions: for Week 4 extrapolated AUC24, h*ng/mL / Week 8 extrapolated AUC24, h*ng/mL: predose concentration x 24, mean (SD)
Summary of the method: (§1)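 Patients with chronic plaque psoriasis covering 2–20% BSA were randomized 2:1 (double-blind) to 0.3% cream or vehicle. Cream was applied once daily for 8 weeks, including to new lesions. Predose (Ctrough) plasma was sampled at Baseline, Week 4 and Week 8. Parent and N-oxide were measured by validated LC-MS/MS (LLOQ 0.100 ng/mL). AUC24 = observed predose concentration × 24.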

[3] = cited from earlier work; for peak plasma concentration (Cmax): healthy volunteers; for elimination half-life: roflumilast administered orally
[4] = DERMIS-1; format: in vivo, human; conditions: for Week 4 extrapolated AUC24, h*ng/mL / Week 8 extrapolated AUC24, h*ng/mL: predose concentration x 24, mean (SD)
Summary of the method: as §1

[5] = Phase I/IIa study; format: in vivo, human; conditions: for skin samples with measurable (quantifiable) level: N = 27 skin samples; for Kp at 24 h / concentration at 24 h / concentration at 28 days: human, topical; for Kp at 24 h: skin (punch biopsy) / plasma; for concentration at 24 h / concentration at 28 days: skin (punch biopsy)
[6] = Maximal usage PK study; format: in vivo, human; conditions: for steady state achieved by: plasma concentrations, roflumilast cream 0.3% once daily; for Tmax, h (min–max): plasma, Day 15, roflumilast cream 0.3% daily topical, mean (min–max)
Summary of the method: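 Open-label, single-arm, 2-week maximal-use study: 0.3% cream at 2 mg/cm2 once each evening to all plaques except the scalp. Subjects were adolescents 12–17 y (≥10% BSA) and adults (≥20% BSA), with IGA ≥3. Plasma was sampled predose and 1, 2, 4, 8 and 24 h post-dose on Days 1 and 15, plus 7, 14 and 21 days after the last dose. Analysis was LC-MS/MS (LLOQ 0.100 ng/mL) with noncompartmental linear trapezoidal methods.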

[7] = Phase I/IIa study; format: in vivo, human; conditions: for plasma concentration, mean (SD): Day 28; for concentration at 24 h / concentration at 28 days: human, plasma, topical
Summary of the method: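 Cohort 2 was double-blind and vehicle-controlled: 0.15% or 0.5% cream once daily for 28 days. Patients had psoriasis for >6 months and ≤5% BSA involvement. Day 28 plasma was drawn before application and at 1, 2, 4, 6 and 24 h after the last dose. Parent and N-oxide were quantified by validated LC-MS/MS (LLOQ 0.100 ng/mL).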

[8] = at 22 °C; cited from earlier work
[9] = oral 500 µg; cited from earlier work
[10] = cited from earlier work
[11] = age 6–11 years (N = 1), predose concentration x 24
[12] = age 6–11 years (N = 1), predose plasma (Ctrough)
[13] = age 12–17 years (N = 5), predose plasma (Ctrough), mean (SD)
[14] = age ≥ 18 years (N = 244), predose plasma (Ctrough), mean (SD)
[15] = multiple dosing of oral roflumilast 500 µg
[16] = age 12–17 years (N = 3), predose plasma (Ctrough), mean (SD)
[17] = age ≥ 18 years (N = 241), predose plasma (Ctrough), mean (SD)

O=C(Nc1c(Cl)c[n+]([O-])cc1Cl)c1ccc(OC(F)F)c(OCC2CC2)c1 [roflumilast N-oxide]
potency of N-oxide metabolite relative to roflumilast [1]: threefold less potent | Week 4 extrapolated AUC24 [2, 11]: 576 ng·h/mL | Week 8 extrapolated AUC24 [2, 11]: 614 ng·h/mL | Week 4 conc. [2, 12]: 24.0 ng/mL | Week 8 conc. [2, 12]: 25.6 ng/mL | Week 4 extrapolated AUC24, h*ng/mL ([2]; age 12–17 years (N = 5)): 84.6 (58.4) h*ng/mL | Week 8 extrapolated AUC24, h*ng/mL ([2]; age 12–17 years (N = 5)): 161 (174) h*ng/mL | Week 4 conc., ng/mL [2, 13]: 3.53 (2.44) ng/mL | Week 8 conc., ng/mL [2, 13]: 6.72 (7.24) ng/mL | Week 4 extrapolated AUC24, h*ng/mL ([2]; age ≥ 18 years (N = 244)): 294 (338) h*ng/mL | Week 8 extrapolated AUC24, h*ng/mL ([2]; age ≥ 18 years (N = 244)): 249 (308) h*ng/mL | Week 4 conc., ng/mL [2, 14]: 12.2 (14.1) ng/mL | Week 8 conc. [2, 14]: 10.2 ng/mL | systemic exposure of roflumilast N-oxide relative to roflumilast ([3]; intravenous administration of roflumilast): 7.4 times | peak plasma concentration (Cmax) [3, 15]: 21.7 ng/mL | systemic exposure of roflumilast N-oxide relative to roflumilast ([3]; oral administration of roflumilast): 12.4 times | elimination half-life [3]: 30 h | Week 8 extrapolated AUC24 [4, 11]: 103 ng·h/mL | Week 4 extrapolated AUC24, h*ng/mL ([4]; age 12–17 years (N = 3)): 202 (91.2) h*ng/mL | Week 8 extrapolated AUC24, h*ng/mL ([4]; age 12–17 years (N = 3)): 209 (132) h*ng/mL | Week 4 conc., ng/mL [4, 16]: 8.42 (3.80) ng/mL | Week 8 conc., ng/mL [4, 16]: 8.71 (5.49) ng/mL | Week 4 extrapolated AUC24, h*ng/mL ([4]; age ≥ 18 years (N = 241)): 288 (310) h*ng/mL | Week 8 extrapolated AUC24, h*ng/mL ([4]; age ≥ 18 years (N = 241)): 242 (290) h*ng/mL | Week 4 conc., ng/mL [4, 17]: 11.8 (12.9) ng/mL | Week 8 conc. [4, 17]: 9.86 ng/mL and 9.9 ng/mL | skin samples with measurable (quantifiable) level [5]: only one sample | skin samples with measurable (quantifiable) level ([5]; listed as Roflumilast N-oxide): only one skin sample | skin concentrations lower than circulating plasma concentrations ([5]; skin LLOQ of 0.2 ng/g, cream 0.15% and 0.5%): at least 30 fold | steady state achieved by [6]: ≤ 15 days | Tmax, h (min–max) ([6]; adolescents 12–17 years): 16.5 (1.0–24.0) h | Tmax, h (min–max) ([6]; adults ≥18 years): 12.9 (0–24) h | roflumilast N-oxide plasma concentrations relative to roflumilast concentrations ([6]; repeat daily topical roflumilast cream 0.3%, steady state): eightfold | plasma concentration, mean (SD) ([7]; roflumilast cream 0.15% (n = 21)): 5.44 [4.95] ng/mL | plasma concentration, mean (SD) ([7]; roflumilast cream 0.5% (n = 20)): 6.52 [4.04] ng/mL

O=C(Nc1c(Cl)cncc1Cl)c1ccc(OC(F)F)c(OCC2CC2)c1 [roflumilast]
water solubility [8]: 0.52 to 0.56 µg/mL | oral bioavailability ([3]; 500 µg oral dose): approximately 79% | time to absorption / peak levels after oral dose ([3]; 500 µg oral dose): about 1.25 h | time to absorption / peak levels after oral dose ([3]; 500 µg oral dose, listed as Roflumilast): 1 h | Cmax in COPD patients higher than in healthy volunteers [3, 15]: about 6% | peak plasma concentration (Cmax) [3, 15]: 6.01 ng/mL | peak-to-trough ratio ([3]; oral administration): greater than 10 | elimination half-life [3]: 17 to 30 h and 17 h | Week 8 extrapolated AUC24, h*ng/mL ([4]; age ≥ 18 years (N = 241)): 47.4 (58.3) h*ng/mL | Week 4 conc., ng/mL [4, 17]: 2.05 (2.83) ng/mL | diarrhea (occurrence) [9]: 9.5% | nausea (occurrence) [9]: 4.7% | weight decreased (occurrence) [9]: 7.5% | skin samples with measurable (quantifiable) level [5]: All but one sample | Kp at 24 h ([5]; 0.15 % cream): 126 | Kp at 24 h ([5]; 0.5 % cream): 61.8 | concentration at 24 h ([5]; 0.15 % cream): 84 ng/mL | concentration at 28 days ([5]; 0.15 % cream): 120 ng/g | concentration at 24 h ([5]; 0.5 % cream): 51 ng/mL | concentration at 28 days ([5]; 0.5 % cream): 56.1 ng/g | logP [10]: 3.53 | steady state achieved by [6]: ≤ 15 days | peak-to-trough ratio (plasma) ([6]; steady state (Day 15), topical roflumilast cream 0.3%): 1.2 | concentration at 24 h ([7]; 0.15 % cream): 1.15 ng/mL | concentration at 28 days ([7]; 0.15 % cream): 1.03 ng/mL | concentration at 24 h ([7]; 0.5 % cream): 0.805 ng/mL | concentration at 28 days ([7]; 0.5 % cream): 1.15 ng/mL
